The text below walks through data of paper PMC4245169 (ACS Chemical Biology, 2014).

Structures are written as SMILES.

For assay [1], the system named is E. coli whole cell extract (prokaryotic ribosomal preparation). The assay is described as follows: Cell free translation inhibition, E. coli S30 extract, luciferase reporter. Type of assay: biochemical. Particulars: read-out: E. coli IC50, average of three independent experiments. The essentials:
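Test compound at varying concentrations preincubated 20 min at room temperature with E. coli S30 extract plus all amino acids. Luciferase control template then added and translation run 60 min at 37 °C, stopped on ice 5 min. Luminescence read right after luciferin addition. Triplicates normalised to vehicle control; macrolide positive controls. IC50 by logit regression, averaged over three independent experiments.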

Assay [2] has as its system rabbit reticulocyte whole cell lysate (eukaryotic ribosomal preparation). The assay can be described thus: Cell free translation inhibition, rabbit reticulocyte lysate. Type of assay: biochemical. The essentials:
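Nuclease-treated rabbit reticulocyte lysate was preincubated with test compound at varying concentrations and all amino acids for 20 min at room temperature. Luciferase control template was then added, and translation ran at 30 °C for 90 min before stopping on ice for 5 min. Luminescence was read after luciferin addition. Samples were run in triplicate and normalized to vehicle control. IC50 was fit by logit regression and averaged over three independent experiments.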

Assay [3] relates to E. coli 23S rRNA. The assay can be described thus: CMCT chemical footprinting of 23S rRNA in intact 70S ribosomes. Particulars: primer 2180; peptolides and 7b 150 μM, clarithromycin 50 μM. It counts as binding.
Assay [4] has as its system E. coli 23S rRNA. Particulars: cited from earlier work.

For `CC[C@H]1OC(=O)[C@H](C)[C@@H](O[C@H]2C[C@@](C)(OC)[C@@H](O)[C@H](C)O2)[C@H](C)[C@@H](O[C@@H]2O[C@H](C)C[C@H](N(C)C)[C@H]2O)[C@](C)(OC)C[C@@H](C)C(=O)[C@H](C)[C@@H](O)[C@]1(C)O` [clarithromycin 1, clarithromycin], the IC50 in assay [1] was 320 ± 120 nM; in assay [2] (read-out: rabbit retic. IC50, cell free translation, luciferase reporter, average of three independent experiments) it was greater than 250000 nM. Moreover, in assay [2] (RRL, controls at 250 μM), the “inhibition of eukaryotic translation (in words)” value was “inactive”. Further, the “protection of U1963 from CMCT modification” value in assay [3] was “available to CMCT modification”.

With `CC[C@H]1OC(=O)[C@H](C)C(=O)[C@H](C)[C@@H](O[C@@H]2O[C@H](C)C[C@H](N(C)C)[C@H]2O)[C@](C)(OC)C[C@@H](C)C(=O)[C@H](C)[C@H]2N(CCCCn3cnc(-c4cccnc4)c3)C(=O)O[C@]12C` [TEL, telithromycin], the “protection of A752” value in assay [4] is on record as “protected”.
